Assay outcomes: PubChem BioAssay, several laboratories
STAT3 activator: IL-6 driven STAT3 reporter potentiators, primary screen, U3A cells, luciferase, luminescence, MLSCN library. activation (% of control), % at 5.6 µM. IL-6 STAT3-luciferase reporter; 100% = signal with IL-6 EC80 alone. 190,000 compounds, 0.91% hits;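 active = activation above the screen-wide mean of compound activation plus 3 SD, cut at about 130% in these data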;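 note: 0% = background luminescence of wells with medium and substrate only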
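Material: human STAT1-deficient U3A cells with stable STAT3-luciferase reporter / Probe or stimulus: IL-6 stimulus at 33 ng/mL final / Schedule: 1 h compound pre-exposure, 6 h IL-6 stimulation, 37 °C / Technique: luminescence / Read-out basis: percent of IL-6-only median luminescence / Control set: IL-6-only high control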
STAT3 inh: IL-6 driven STAT3 reporter inhibitors, primary screen, U3A cells, luciferase, luminescence, MLSCN library | IL-6 STAT3-luciferase reporter; host cell line lacks STAT1 | inhibition, % at 5.5 µM | 190,000 compounds, 0.89% hits | AID 862, 2007;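 active = inhibition above the mean inhibition across all screened compounds plus 3 SD, cut at about 44% in these data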;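 note: 0% = DMSO only wells and 100% = 100 µM nifuroxazide control wells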
STAT1 inh: STAT1 signaling inhibitors, primary screen, cell-based, HTS, luciferase reporter; inhibition, % at 5.5 µM; NIH 3T3 STAT1-luciferase reporter, IFN-gamma, luminescence; AID 920, 2007; 200,000 compounds, 0.35% hits;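 active = inhibition above a set limit, the mean inhibition across all tested compounds plus 3 SD, cut at about 34% in these data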;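 note: 0% = IFN-gamma with DMSO and 100% = IFN-gamma with 300 µM nifuroxazide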
NF-kB neuron act: activators of NF-kB expression in neurons, primary screen, cell-based, HTS | human neuronal cells, NF-kB reporter expression; stronger effect = higher value | fold change at 12.5 µM | 190,000 compounds, 1.6% hits | AID 1239, 2008; in the data active = fold change above about 3.3
STAT1 act: STAT1 signaling activators, primary screen, cell-based, HTS, luciferase reporter | NIH 3T3 STAT1-luciferase reporter, IFN-gamma, luminescence; 100% = IFN-gamma alone, no compound | activation (% of control), % at 5.5 µM | 200,000 compounds, 2.6% hits | AID 932, 2007;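 active = activation above the screen-wide mean activation plus 3 SD, cut at about 130% in these data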;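 note: raw ratio to IFN-gamma control signal so 100% means no change and 0% no light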
APP 5'UTR act: activators of APP 5'UTR luciferase reporter, primary screen, SH-SY5Y cells. 190,000 compounds, 1% hits. AID 1276, 2008. activation, % at 2 µM. SH-SY5Y APP 5'UTR luciferase reporter, luminescence; zero percent = DMSO vehicle wells;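 active = activation above a set limit, based on mean plus 3 SD of controls, cut at about 140% in these data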
Active calls of the source: *. Sampled rows, rich in hits. Any-hit rate of the full collection: about 4.9%.

Results for CC1CN(Cc2nc3ccccc3c(=O)[nH]2)CC(C)O1 (stereo not drawn) ?
STAT3 activator: 101; STAT3 inh: 3; STAT1 inh: -1; NF-kB neuron act: 0.85; STAT1 act: 100; APP 5'UTR act: 1

How did CCn1cnc2cc(NCc3ccc(N(C)C)cc3)ccc21 do in these assays?
STAT3 activator: 107; STAT3 inh: 1; STAT1 inh: -26; NF-kB neuron act: 0.51; STAT1 act: 122; APP 5'UTR act: 46

How did COC(=O)c1cn(CC(=O)N2C(C)CCCC2C)c2ccccc12 (stereo not drawn) do in these assays?
STAT3 activator: 104; STAT3 inh: -1; STAT1 inh: -8; NF-kB neuron act: 0.91; STAT1 act: 104; APP 5'UTR act: 14

How did CC(=O)N1CCC(=NNc2nc3ccccc3s2)CC1 do in these assays?
STAT3 activator: 116; STAT3 inh: -12; STAT1 inh: -39; NF-kB neuron act: 2.1; STAT1 act: 136*; APP 5'UTR act: 108

How did Brc1c(CSc2nc3ccccc3o2)nc2ncccn12 do in these assays?
STAT3 activator: 102; STAT3 inh: 2; STAT1 inh: -37; NF-kB neuron act: 2.5; STAT1 act: 134*; APP 5'UTR act: 37

What do the screens show for `Cc1ccc(/C=C/C(=O)c2nc3ccccc3[nH]2)cc1`?
STAT3 activator: 95; STAT3 inh: 14; STAT1 inh: -12; NF-kB neuron act: 1.6; STAT1 act: 110; APP 5'UTR act: -2

Results for O=C(N/N=C/c1ccccn1)c1ccc(Br)cc1 ?
STAT3 activator: 79; STAT3 inh: 28; STAT1 inh: -37; NF-kB neuron act: 0.46; STAT1 act: 134*; APP 5'UTR act: 6

How did Clc1ccc(C2=Nn3c(nnc3-c3cccs3)SC2)cc1 do in these assays?
STAT3 activator: 84; STAT3 inh: 21; STAT1 inh: -2; NF-kB neuron act: 1.2; STAT1 act: 98; APP 5'UTR act: -5

Results for O=C(CCSc1ccccc1)N1CCN(c2ccccc2)CC1 ?
STAT3 activator: 111; STAT3 inh: -10; STAT1 inh: -33; NF-kB neuron act: 2.5; STAT1 act: 131*; APP 5'UTR act: 58

How did CCOC(=O)Cn1nc(C)c(NC(=O)c2ccc(Cl)c([N+](=O)[O-])c2)c1C do in these assays?
STAT3 activator: 98; STAT3 inh: 6; STAT1 inh: 9; NF-kB neuron act: 1.1; STAT1 act: 91; APP 5'UTR act: 4

How did Cc1ccc(-c2csc(NC(=O)c3ccno3)n2)cc1 do in these assays?
STAT3 activator: 99; STAT3 inh: 2; STAT1 inh: -34; NF-kB neuron act: 1.4; STAT1 act: 131*; APP 5'UTR act: 13

Results for Cc1ccccc1-c1nc(Cc2ccccc2)no1 ?
STAT3 activator: 95; STAT3 inh: 10; STAT1 inh: -43; NF-kB neuron act: 2.4; STAT1 act: 140*; APP 5'UTR act: 30

How did COc1cc(/C=N/O)ccc1OCc1ccc(C(=O)O)cc1 do in these assays?
STAT3 activator: 9; STAT3 inh: 111*; STAT1 inh: 93*; NF-kB neuron act: 3.4*; STAT1 act: 13; APP 5'UTR act: -82

What do the screens show for `CCOC(=O)c1cc(C(=O)Nc2ccccc2F)nn1C`?
STAT3 activator: 102; STAT3 inh: 5; STAT1 inh: -36; NF-kB neuron act: 5.9*; STAT1 act: 133*; APP 5'UTR act: 11

Results for CC(C)COc1ccc(-c2nnc(-c3ccncc3)o2)cc1 ?
STAT3 activator: 81; STAT3 inh: 26; STAT1 inh: -40; NF-kB neuron act: 2.8; STAT1 act: 136*; APP 5'UTR act: 34

How did O=C(O)CCCNc1cc(N2CCC3(CC2)OCCO3)c2noc3c2c1C(=O)c1ccccc1-3 do in these assays?
STAT3 activator: 103; STAT3 inh: 0; STAT1 inh: -46; NF-kB neuron act: 0.44; STAT1 act: 143*; APP 5'UTR act: 90

How did Cc1ccc2cc(C#N)c(SCc3nnc(-c4ccccc4[N+](=O)[O-])o3)nc2c1 do in these assays?
STAT3 activator: 81; STAT3 inh: 24; STAT1 inh: 4; NF-kB neuron act: 4.7*; STAT1 act: 96; APP 5'UTR act: 28

What do the screens show for `N#Cc1c(NC(=O)c2cccnc2)sc2c1CCC2`?
STAT3 activator: 101; STAT3 inh: 5; STAT1 inh: -1; NF-kB neuron act: 1.9; STAT1 act: 101; APP 5'UTR act: 1

What do the screens show for `Cc1cc(C2=NNC(=NC3CC3)SC2)c(C)n1Cc1ccco1`?
STAT3 activator: 29; STAT3 inh: 85*; STAT1 inh: 52*; NF-kB neuron act: 0.36; STAT1 act: 53; APP 5'UTR act: -47

What do the screens show for `CCCCC(=O)Nc1ccc(NC(=O)c2ccccc2[N+](=O)[O-])cc1OC`?
STAT3 activator: 103; STAT3 inh: -1; STAT1 inh: -6; NF-kB neuron act: 1.1; STAT1 act: 106; APP 5'UTR act: -12

Results for O=C(CNS(=O)(=O)c1cccc(Cl)c1)Nc1ccc(-c2nc3ccccc3s2)cc1 ?
STAT3 activator: 100; STAT3 inh: 2; STAT1 inh: -51; NF-kB neuron act: 1.9; STAT1 act: 145*; APP 5'UTR act: 129

What do the screens show for `COc1ccccc1CNC(=O)c1ccc(N2CCOCC2)c([N+](=O)[O-])c1`?
STAT3 activator: 101; STAT3 inh: 3; STAT1 inh: 16; NF-kB neuron act: 1.1; STAT1 act: 84; APP 5'UTR act: 10

Results for Cc1ccc(C2C3=C(CCCC3=O)Nc3c2c(C)nn3-c2ccccn2)o1 (stereo not drawn) ?
STAT3 activator: 88; STAT3 inh: 15; STAT1 inh: 6; NF-kB neuron act: 1.1; STAT1 act: 95; APP 5'UTR act: 6

What do the screens show for `Cc1ccc(/C=N\NC(=O)C2CN(S(=O)(=O)c3ccccc3)CCN2S(=O)(=O)c2ccccc2)cc1` (stereo not drawn)?
STAT3 activator: 91; STAT3 inh: 10; STAT1 inh: 2; NF-kB neuron act: 0.71; STAT1 act: 98; APP 5'UTR act: 6

How did CCOCCCNc1ncnc2c1[nH]c1ccccc12 do in these assays?
STAT3 activator: 80; STAT3 inh: 27; STAT1 inh: 30; NF-kB neuron act: 0.67; STAT1 act: 72; APP 5'UTR act: 7

What do the screens show for `CCN(CC)C(=O)c1sc(NC(=O)c2ccoc2C)c(C(=O)OC)c1C`?
STAT3 activator: 97; STAT3 inh: 8; STAT1 inh: -11; NF-kB neuron act: 1.1; STAT1 act: 108; APP 5'UTR act: -1

How did Nc1[nH]c(N=NC(=O)c2ccccc2)c2ccccc12 do in these assays?
STAT3 activator: 99; STAT3 inh: -1; STAT1 inh: -47; NF-kB neuron act: 3.4*; STAT1 act: 142*; APP 5'UTR act: 132
